Reference: ChEMBL document CHEMBL4725435, “Second Generation of Zafirlukast Derivatives with Improved Activity against the Oral Pathogen Porphyromonas gingivalis” (ACS Med Chem Lett, 2020)
Active and inactive are the calls of the source. The rule behind the calls is not given here.

Legend:
Porphyromonas gingivalis [1] = assay: Antibacterial activity against Porphyromonas gingivalis 381 assessed as bacterial growth inhibition at 1 to 100 uM treated for 24 hrs by WST1 assay relative to control; assay type: functional
Outline: (§1)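 P. gingivalis 381 read by colorimetric WST-1 after 24 h. Derivatives were tested at 1, 10 and 100 μM. Tetracycline was run at 2.81 μM and ZAF at 25 and 50 μM as positive controls, with DMSO as negative control. Percent growth inhibition is versus medium-only cultures. Derivatives had 6 independent replicates per condition; controls had 36.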

Porphyromonas gingivalis [2] = assay: Antibacterial activity against Porphyromonas gingivalis 381 assessed as bacterial growth inhibition at 100 uM treated for 24 hrs by WST1 assay relative to control; assay type: functional; conditions: read-out: GI; outline: as §1
Porphyromonas gingivalis [3] = assay: Bactericidal activity against Porphyromonas gingivalis 381 assessed as growth inhibition at 100 uM treated for 24 hrs under anaerobic conditions followed by culturing in blood agar plate and measured after 5 days of incubation in an anaerobic chamber by CFU assay relative to control; assay type: functional; conditions: read-out: GI
Outline: (§2)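 P. gingivalis 381 was exposed in media for 24 h at 1, 10 or 100 μM, then grown on blood agar plates for 5 days under anaerobic conditions and counted as CFUs/mL. Percent inhibition = 100 × [CFUs/mL control − CFUs/mL experimental]/CFUs/mL control, versus medium-only bacteria. Six independent replicates per condition for test compounds, 12 for controls (tetracycline 2.81 μM, ZAF 25/50 μM, DMSO).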

Veillonella parvula = assay: Antibacterial activity against Veillonella parvula ATCC 10790 assessed as bacterial growth inhibition at 1 to 100 uM treated for 24 hrs by WST1 assay; assay type: functional, organism-based; conditions: dose microM 1-100, time 24.0 hrs
Outline: (§3)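 WST-1 colorimetric growth assay across oral bacterial species, 24 h exposure. DMSO as negative control. Positive controls were ZAF at 25 and 50 μM, or penicillin/streptomycin 1X (100 U/mL penicillin, 100 μg/mL streptomycin). Percent growth inhibition is relative to cultures in medium only, averaged from six independent replicates per condition.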

[4] = Cytotoxicity against hTERT-immortalized human OKF6 cells assessed as cell viability at 1 uM incubated for 24 hrs by Annexin V-FITC/propidium iodide staining based flow cytometric analysis relative to control; conditions: read-out: Activity
Outline: (§4)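 OKF6/hTERT oral keratinocytes were treated for 24 h, then apoptosis and necrosis were assessed by flow cytometry. DMSO served as negative control; staurosporine 8 μM and ZAF 25 μM served as positive controls. Data come from two independent experiments run in duplicate, with at least 10,000 events analysed per condition.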

Porphyromonas gingivalis [5] = assay: Antibacterial activity against Porphyromonas gingivalis 381 assessed as bacterial growth inhibition at 1 uM treated for 24 hrs by WST1 assay relative to control; assay type: functional; conditions: read-out: GI; outline: as §1
[6] = Cytotoxicity against hTERT-immortalized human OKF6 cells assessed as large and flattened cell morphology at 10 uM incubated for 24 hrs by trypan blue dye based light inverted microscopic analysis; conditions: okf6, 24 h
Outline: (§5)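 OKF6 cells were imaged by microscopy after 24 h treatment, with derivatives at 10 μM, to judge cell morphology and density from whole-well images. Medium-only and DMSO wells served as negative controls. Staurosporine 8 μM and ZAF 25 μM served as positive controls.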

[7] = Cytotoxicity against hTERT-immortalized human OKF6 cells assessed as reduction in cell density at 10 uM incubated for 24 hrs by trypan blue dye based light inverted microscopic analysis; conditions: okf6, 24 h; outline: as §5
[8] = Cytotoxicity against hTERT-immortalized human OKF6 cells assessed as cell viability at 10 uM incubated for 24 hrs by Annexin V-FITC/propidium iodide staining based flow cytometric analysis relative to control; conditions: read-out: Activity; outline: as §4
[9] = test system: Aggregatibacter actinomycetemcomitans; assay: Antibacterial activity against Aggregatibacter actinomycetemcomitans JP2 assessed as bacterial growth inhibition at 1 to 100 uM treated for 24 hrs by WST1 assay; assay type: functional, organism-based; conditions: dose microM 1-100, time 24.0 hrs; outline: as §3
Porphyromonas gingivalis [10] = assay: Bactericidal activity against Porphyromonas gingivalis 381 assessed as growth inhibition at 10 uM treated for 24 hrs under anaerobic conditions followed by culturing in blood agar plate and measured after 5 days of incubation in an anaerobic chamber by CFU assay; assay type: functional, organism-based; outline: as §2
Porphyromonas gingivalis [11] = assay: Antibacterial activity against Porphyromonas gingivalis 381 assessed as bacterial growth inhibition at 10 uM treated for 24 hrs by WST1 assay relative to control; assay type: functional; conditions: read-out: GI; outline: as §1
[12] = Cytotoxicity against hTERT-immortalized human OKF6 cells assessed as reduction in cell density at 8 uM incubated for 24 hrs by trypan blue dye based light inverted microscopic analysis; conditions: okf6, 24 h
Outline: (§6)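 Immortalized oral keratinocytes (OKF6/hTERT) were exposed for 24 h to test compounds at 10 μM. Controls were staurosporine at 8 μM or zafirlukast at 25 μM (positive) and medium only or DMSO (negative). Whole-well microscope images were then scored qualitatively for cell density and morphology (size, shape, spacing between cells).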

[13] = Cytotoxicity against hTERT-immortalized human OKF6 cells assessed as small and rounded cell morphology at 8 uM incubated for 24 hrs by trypan blue dye based light inverted microscopic analysis; conditions: okf6, 24 h; outline: as §6
Porphyromonas gingivalis [14] = assay: Bactericidal activity against Porphyromonas gingivalis 381 assessed as growth inhibition at 1 uM treated for 24 hrs under anaerobic conditions followed by culturing in blood agar plate and measured after 5 days of incubation in an anaerobic chamber by CFU assay relative to control; assay type: functional, organism-based; outline: as §2
[15] = Cytotoxicity against hTERT-immortalized human OKF6 cells assessed as small and rounded cell morphology at 10 uM incubated for 24 hrs by trypan blue dye based light inverted microscopic analysis; conditions: okf6, 24 h; outline: as §6
Porphyromonas gingivalis [16] = assay: Antibacterial activity against Porphyromonas gingivalis 381 assessed as bacterial growth inhibition at 2.81 uM treated for 24 hrs by WST1 assay relative to control; assay type: functional; conditions: read-out: GI; outline: as §1
[17] = Cytotoxicity against hTERT-immortalized human OKF6 cells assessed as small and rounded cell morphology at 25 uM incubated for 24 hrs by trypan blue dye based light inverted microscopic analysis; conditions: okf6, 24 h; outline: as §5
[18] = Cytotoxicity against hTERT-immortalized human OKF6 cells assessed as reduction in cell density at 25 uM incubated for 24 hrs by trypan blue dye based light inverted microscopic analysis; conditions: okf6, 24 h; outline: as §5
Porphyromonas gingivalis [19] = assay: Antibacterial activity against Porphyromonas gingivalis 381 assessed as bacterial growth inhibition at 50 uM treated for 24 hrs by WST1 assay relative to control; assay type: functional; conditions: read-out: GI; outline: as §1
Porphyromonas gingivalis [20] = assay: Antibacterial activity against Porphyromonas gingivalis 381 assessed as bacterial growth inhibition at 25 uM treated for 24 hrs by WST1 assay relative to control; assay type: functional; conditions: read-out: GI; outline: as §1
[21] = dose microM 1-100, time 24.0 hrs

Structure (SMILES)	inhibition of growth at 100 µM (Porphyromonas gingivalis [2]) [%]	inhibition of growth at 100 µM (Porphyromonas gingivalis [3]) [%]	growth inhibition (GI) (Veillonella parvula)	viability at 24 h, 1 µM [4] [%]	inhibition of growth at 1 µM (Porphyromonas gingivalis [5]) [%]	Activity [7]	viability at 24 h, 10 µM [8] [%]	growth inhibition (GI) [9]	Activity (Porphyromonas gingivalis [10])	inhibition of growth at 10 µM (Porphyromonas gingivalis [11]) [%]	further results
COc1ccc(Cc2c[nH]c3ccccc23)cc1C(=O)NS(=O)(=O)c1ccccc1F											growth inhibition (GI) (Porphyromonas gingivalis [1]; [21]): inactive
COc1ccc(Cc2cn(C)c3ccccc23)cc1C(=O)NS(=O)(=O)c1cccc([N+](=O)[O-])c1	58	100	inactive	76	18	Non-Toxic	49	inactive	inactive	50	growth inhibition (GI) (Porphyromonas gingivalis [1]; dose microM 1-100): 18%; Activity [6]: Non-Toxic
COc1ccc(Cc2c[nH]c3ccccc23)cc1C(=O)NS(=O)(=O)c1ccc(F)cc1											growth inhibition (GI) (Porphyromonas gingivalis [1]; [21]): inactive
COc1ccc(Cc2cn(C)c3ccccc23)cc1C(=O)NS(=O)(=O)c1ccc([N+](=O)[O-])cc1											growth inhibition (GI) (Porphyromonas gingivalis [1]; dose microM 1-100): 0%
COc1ccc(Cc2cn(C)c3ccc([N+](=O)[O-])cc23)cc1C(=O)NS(=O)(=O)c1cccc([N+](=O)[O-])c1	58				53					59	
COc1ccc(Cc2cn(C)c3ccccc23)cc1C(=O)NS(=O)(=O)c1ccc(F)cc1	58	100	inactive	76		Non-Toxic	49	inactive	inactive	59	Activity [6]: Non-Toxic
COc1ccc(Cc2cn(C)c3ccc([N+](=O)[O-])cc23)cc1C(=O)NS(=O)(=O)c1ccccc1F	58				53					59	
COc1ccc(Cc2cn(C)c3ccccc23)cc1C(=O)NS(=O)(=O)c1ccc2ccccc2c1	58	100	inactive	76		Toxic	49	inactive	inactive		Activity [6]: Non-Toxic
COc1ccc(Cc2cn(C)c3ccc([N+](=O)[O-])cc23)cc1C(=O)NS(=O)(=O)c1ccc(F)cc1	58									59	
CN[C@@H]1C[C@H]2O[C@@](C)([C@@H]1OC)n1c3ccccc3c3c4c(c5c6ccccc6n2c5c31)C(=O)NC4 [STAUROSPORINE]											Activity [12]: Toxic; Activity [13]: Toxic
COc1ccc(Cc2cn(C)c3ccccc23)cc1C(=O)NS(=O)(=O)c1ccccc1C	74				16					56	
COc1ccc(Cc2cn(C)c3ccccc23)cc1C(=O)NS(=O)(=O)c1cccc(F)c1	73	100	inactive	76	14	Non-Toxic	49	inactive	inactive	57	Activity [6]: Non-Toxic
COc1ccc(Cc2c[nH]c3ccccc23)cc1C(=O)NS(=O)(=O)c1ccc2ccccc2c1											growth inhibition (GI) (Porphyromonas gingivalis [1]; [21]): inactive
COc1ccc(Cc2cn(C)c3ccc([N+](=O)[O-])cc23)cc1C(=O)NS(=O)(=O)c1ccc2ccccc2c1	58									57	
COc1ccc(Cc2cn(C)c3ccc([N+](=O)[O-])cc23)cc1C(=O)NS(=O)(=O)c1ccccc1					0						
COc1ccc(Cc2cn(C)c3ccc([N+](=O)[O-])cc23)cc1C(=O)NS(=O)(=O)c1cccc(F)c1	58	100	inactive	76	53	Toxic	49	inactive	Active	59	Activity (Porphyromonas gingivalis [14]): Active; Activity [15]: Toxic
CN(C)[C@@H]1C(O)=C(C(N)=O)C(=O)[C@@]2(O)C(O)=C3C(=O)c4c(O)cccc4[C@@](C)(O)[C@H]3C[C@@H]12 [TETRACYCLINE]											inhibition of growth at 2.81 µM (Porphyromonas gingivalis [16]): 51%
COc1ccc(Cc2cn(C)c3ccc([N+](=O)[O-])cc23)cc1C(=O)NS(=O)(=O)c1ccc([N+](=O)[O-])cc1	58	100	inactive	76	53	Toxic	49	inactive	Active	59	Activity (Porphyromonas gingivalis [14]): Active; Activity [15]: Toxic
COc1cc(C(=O)NS(=O)(=O)c2ccccc2C)ccc1Cc1cn(C)c2ccc(NC(=O)OC3CCCC3)cc12 [ZAFIRLUKAST]											Activity [17]: Toxic; Activity [18]: Toxic; inhibition of growth at 50 µM (Porphyromonas gingivalis [19]): 68%; inhibition of growth at 25 µM (Porphyromonas gingivalis [20]): 70%
COc1ccc(Cc2cn(C)c3ccccc23)cc1C(=O)NS(=O)(=O)c1ccccc1F	55										
